Source: ChEMBL document CHEMBL2093137, “WHO-TDR NTD Screening”
≈ marks a conversion by molar mass, not a printed value.

Experiments:
[1] = test system: Onchocerca ochengi; test: (§1) WHO-TDR: Onchocerciasis; format: functional; design: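 at 12.5 µM on microfilariae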
Summary of the method: (§2)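 Percent inhibition and IC50 describe activity against microfilariae of Onchocerca ochengi or Onchocerca lienalis, used as animal-pathogen substitutes for the human parasite. The compounds tested made up a 10,000-member diverse library from Life Chemicals.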

[2] = test system: Schistosoma mansoni; test: WHO-TDR: Schistosomiasis; format: functional; design: concentration or dose not given beside the values
Summary of the method: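 Percent inhibition and IC50 describe activity against whole Schistosoma mansoni worms of the Puerto Rican strain, tested as larvae and/or adults. The compounds screened were a diverse set of 10,000 from Life Chemicals, filtered for drug-likeness and reactive groups. Testing followed previously published standard procedures, with a reference drug as positive control.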

[3] = test system: Trypanosoma cruzi; test: WHO-TDR: Chagas disease; format: functional, organism-based, Homo sapiens; conditions: MRC5
Summary of the method: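 Following previously published standard procedures, with a reference drug as positive control, a whole-organism assay was run on Trypanosoma cruzi Tulahuen CL2 beta-galactosidase strain amastigotes inside MRC-5SV2 human lung fibroblast host cells. The 10,000 compounds tested formed a diverse Life Chemicals library filtered for drug-likeness and reactive groups. Results are expressed as IC50 for antiparasitic potency.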

[4] = test system: Trypanosoma brucei brucei; test: WHO-TDR: Human African Trypanosomiasis (HAT); format: functional, organism-based; conditions: Squib-427
Summary of the method: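 A diverse library of 10,000 compounds from Life Chemicals, filtered for drug-likeness and reactive groups, was screened against bloodstream forms of Trypanosoma brucei Squib 427 strain in a whole-organism assay. Previously published standard procedures were followed, with reference drugs serving as positive controls. Antiparasitic potency is given as IC50.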

[5] = test system: Onchocerca ochengi; test: as §1; format: functional; design: concentration or dose not given beside the values; summary of the method: as §2; remark: listed apart in the source
[6] = test system: Leishmania infantum; test: WHO-TDR: Leishmaniasis; format: functional, organism-based, Mus musculus; conditions: Macrophage
Summary of the method: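 A diverse library of 10,000 compounds from Life Chemicals, filtered for drug-likeness and reactive groups, was screened against whole organisms. The targets were intracellular amastigotes of Leishmania infantum MHOM/MA(BE)/67 growing in murine peritoneal macrophages. Previously published standard procedures were followed, with a reference drug as positive control. Antiparasitic potency is given as IC50.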

[7] = WHO-TDR: Cytotoxicity; format: toxicity, cell-based; conditions: human, MRC5 cells
[8] = test system: Plasmodium falciparum K1; test: WHO-TDR: Malaria; format: functional, organism-based, Homo sapiens; conditions: Erythrocyte
Summary of the method: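 A diverse library of 10,000 compounds from Life Chemicals, filtered for drug-likeness and reactive groups, was screened against the intra-erythrocytic Plasmodium falciparum K1 strain in human red blood cells. Previously published standard procedures were followed, with a reference drug as positive control. Antiplasmodial potency is given as IC50.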

| IC50 [4] | IC50 [6] | IC50 [8] | SMILES | % Inhibition [1] | % Inhibition [2] | IC50 [3] | % Inhibition [5] | IC50 [7] |
| --- | --- | --- | --- | --- | --- | --- | --- | --- |
| > 12.4 µg/mL | 4.03 µg/mL (≈ 9.71 µM) | 1.47 µg/mL (≈ 3.54 µM) | CN1CCN(C(CNC(=O)c2ccc(F)c(F)c2)c2ccc3c(c2)CCN3C)CC1 (stereo not drawn) | 0% | 0% | > 12.4 µg/mL | 100% | 3.34 µg/mL (≈ 8.05 µM) |
| 4.14 µg/mL (≈ 9.71 µM) | 1.9 µg/mL (≈ 4.46 µM) | 3.56 µg/mL (≈ 8.35 µM) | CN1CCN(C(CNC(=O)COc2ccccc2F)c2ccc3c(c2)CCN3C)CC1 (stereo not drawn) | 0% | 0% | > 12.8 µg/mL | 0% | > 12.8 µg/mL |
| 0.411 µg/mL (≈ 0.96 µM) | 4.16 µg/mL (≈ 9.71 µM) | > 12.8 µg/mL | CN1CCCc2cc(C(CNC(=O)COc3ccc(Cl)cc3)N3CCCC3)ccc21 (stereo not drawn) | 0% | 25% | 4.46 µg/mL (≈ 10.4 µM) | 0% | > 12.8 µg/mL |
| > 12.7 µg/mL | > 12.7 µg/mL | > 12.7 µg/mL | CN1CCCc2cc(C(CNC(=O)c3ccc4c(c3)OCO4)N3CCOCC3)ccc21 (stereo not drawn) | 0% | 0% | 4.94 µg/mL (≈ 11.7 µM) | 100% | 11.2 µg/mL (≈ 26.3 µM) |
| 3.68 µg/mL (≈ 9.6 µM) | > 11.5 µg/mL | > 11.5 µg/mL | CN1CCCc2cc(C(CNC(=O)c3cccs3)N3CCCCC3)ccc21 (stereo not drawn) | 0% | 0% | 10.4 µg/mL (≈ 27.2 µM) | 100% | > 11.5 µg/mL |
| 4.04 µg/mL (≈ 9.6 µM) | 4.09 µg/mL (≈ 9.71 µM) | > 12.6 µg/mL | C=CCN1C(=O)C(C)(C)COc2cc(NS(=O)(=O)c3ccccc3Cl)ccc21 | 0% | 0% | 4.05 µg/mL (≈ 9.61 µM) | 100% | > 12.6 µg/mL |
| 3.72 µg/mL (≈ 9.49 µM) | > 11.8 µg/mL | > 11.8 µg/mL | C=CCN1C(=O)C(C)(C)COc2cc(NS(=O)(=O)C3CCCCC3)ccc21 | 60% | 0% | 8.42 µg/mL (≈ 21.4 µM) | 100% | > 11.8 µg/mL |
| 4.27 µg/mL (≈ 9.6 µM) | > 13.3 µg/mL | > 13.3 µg/mL | CCCN1C(=O)C(C)(C)COc2cc(NS(=O)(=O)c3c(C)c(C)cc(C)c3C)ccc21 | 0% | 0% | 3.55 µg/mL (≈ 7.99 µM) | 100% | > 13.3 µg/mL |
| 4.62 µg/mL (≈ 11.1 µM) | > 12.5 µg/mL | > 12.5 µg/mL | CCCN1C(=O)C(C)(C)COc2cc(NS(=O)(=O)Cc3ccc(C)cc3)ccc21 | 60% | 0% | > 12.5 µg/mL | 100% | > 12.5 µg/mL |
| 4.62 µg/mL (≈ 9.6 µM) | > 14.4 µg/mL | > 14.4 µg/mL | CC(C)CN1C(=O)C(C)(C)COc2cc(NS(=O)(=O)c3ccccc3Br)ccc21 | 0% | 0% | 4.3 µg/mL (≈ 8.93 µM) | 100% | > 14.4 µg/mL |
| > 11.4 µg/mL | > 11.4 µg/mL | > 11.4 µg/mL | CN1C(=O)C(C)(C)COc2ccc(NS(=O)(=O)c3ccccc3F)cc21 | 0% | 0% | > 11.4 µg/mL | 100% | > 11.4 µg/mL |
| > 13.3 µg/mL | > 13.3 µg/mL | > 13.3 µg/mL | C=CCN1C(=O)C(C)(C)COc2ccc(NS(=O)(=O)c3ccc4c(c3)OCCO4)cc21 | 0% | 0% | > 13.3 µg/mL | 100% | > 13.3 µg/mL |
| > 13.2 µg/mL | 4.28 µg/mL (≈ 9.71 µM) | > 13.2 µg/mL | C=CCN1C(=O)C(C)(C)COc2ccc(NS(=O)(=O)c3ccc4c(c3)CCCC4)cc21 | 0% | 0% | 11.4 µg/mL (≈ 26 µM) | 100% | > 13.2 µg/mL |
| 3.08 µg/mL (≈ 8.08 µM) | 3.69 µg/mL (≈ 9.71 µM) | > 11.4 µg/mL | CCc1ccc(S(=O)(=O)Nc2ccc3c(c2)NC(=O)C(C)(C)CO3)s1 | 60% | 0% | 3.45 µg/mL (≈ 9.08 µM) | 100% | > 11.4 µg/mL |
| 6.82 µg/mL (≈ 21.8 µM) | > 9.37 µg/mL | 3.66 µg/mL (≈ 11.7 µM) | CC(C)S(=O)(=O)Nc1ccc2c(c1)NC(=O)C(C)(C)CO2 | 0% | 0% | 3.93 µg/mL (≈ 12.6 µM) | 100% | > 9.37 µg/mL |
| 6.16 µg/mL (≈ 15.5 µM) | > 11.9 µg/mL | > 11.9 µg/mL | CC1(C)COc2ccc(NS(=O)(=O)c3cccc4ccccc34)cc2NC1=O | 0% | 0% | > 11.9 µg/mL | 100% | > 11.9 µg/mL |
| 3.89 µg/mL (≈ 9.85 µM) | > 11.8 µg/mL | > 11.8 µg/mL | Cc1ccc(Cl)cc1S(=O)(=O)Nc1ccc2c(c1)NC(=O)C(C)(C)CO2 | 0% | 0% | 3.95 µg/mL (≈ 10 µM) | 100% | > 11.8 µg/mL |
| > 13.3 µg/mL | > 13.3 µg/mL | > 13.3 µg/mL | O=C(Cc1csc(NS(=O)(=O)c2ccc(Cl)cc2)n1)Nc1ccc(F)c(F)c1 | 0% | 0% | > 13.3 µg/mL | 100% | > 13.3 µg/mL |
| > 11.4 µg/mL | > 11.4 µg/mL | > 11.4 µg/mL | CCOC(=O)c1ccccc1NC(=O)CSc1ncc(-c2ccccc2)[nH]1 | 0% | 0% | > 11.4 µg/mL | 100% | > 11.4 µg/mL |
| > 10.5 µg/mL | > 10.5 µg/mL | > 10.5 µg/mL | O=C(CSc1ncc(-c2ccccc2)[nH]1)N1CCCc2ccccc21 | 0% | 0% | > 10.5 µg/mL | 100% | > 10.5 µg/mL |
| > 12.4 µg/mL | > 12.4 µg/mL | > 12.4 µg/mL | O=C(CSc1ncc(-c2ccccc2)[nH]1)Nc1cc(C(F)(F)F)ccc1Cl | 0% | 0% | > 12.4 µg/mL | 100% | > 12.4 µg/mL |
| > 14.7 µg/mL | > 14.7 µg/mL | > 14.7 µg/mL | O=C(CSc1nc(CC(=O)N2CCN(c3ccccc3F)CC2)cs1)Nc1ccc(F)cc1 | 0% | 0% | > 14.7 µg/mL | 100% | > 14.7 µg/mL |
| > 13.2 µg/mL | > 13.2 µg/mL | > 13.2 µg/mL | CC1Cc2ccccc2N1C(=O)Cc1csc(SCC(=O)Nc2ccc(F)cc2)n1 (stereo not drawn) | 0% | 0% | 4.42 µg/mL (≈ 10 µM) | 100% | > 13.2 µg/mL |
| > 1.21 µg/mL | > 12.1 µg/mL | > 12.1 µg/mL | COc1cc(CSc2nc(CC(=O)NCc3ccco3)cs2)cc(OC)c1 | 0% | 0% | 2.99 µg/mL (≈ 7.4 µM) | 100% | 7.55 µg/mL (≈ 18.7 µM) |
| 3.86 µg/mL (≈ 9.49 µM) | > 12.2 µg/mL | > 12.2 µg/mL | O=C(Cc1csc(SCc2ccc(Cl)cc2)n1)NCCC1=CCCCC1 | 0% | 0% | 3.58 µg/mL (≈ 8.8 µM) | 100% | > 12.2 µg/mL |
| > 13.3 µg/mL | > 13.3 µg/mL | > 13.3 µg/mL | COc1ccc(CCNC(=O)Cc2csc(SCc3ccc(C)cc3)n2)cc1OC | 0% | 0% | 4.01 µg/mL (≈ 9.07 µM) | 100% | > 13.3 µg/mL |
| 4.07 µg/mL (≈ 9.49 µM) | > 12.9 µg/mL | > 12.9 µg/mL | CSc1nc(NC(C)C)c2cnn(CCNC(=O)C34CC5CC(CC(C5)C3)C4)c2n1 | 0% | 0% | 4.17 µg/mL (≈ 9.73 µM) | 100% | > 12.9 µg/mL |
| 4.13 µg/mL (≈ 9.49 µM) | > 13 µg/mL | > 13 µg/mL | CSc1nc(NC(C)C)c2cnn(CCNC(=O)COc3ccc(Cl)cc3)c2n1 | 0% | 0% | 4.18 µg/mL (≈ 9.62 µM) | 100% | > 13 µg/mL |

| SMILES | IC50 [4] | IC50 [6] | IC50 [8] | % Inhibition [1] | % Inhibition [2] | IC50 [3] | % Inhibition [5] | IC50 [7] |
| --- | --- | --- | --- | --- | --- | --- | --- | --- |
| CCc1ccc2nc(N(CCN(CC)CC)C(=O)Cc3ccc4c(c3)OCO4)sc2c1 | 0.457 µg/mL (≈ 1.04 µM) | 7.4 µg/mL (≈ 16.8 µM) | 4.52 µg/mL (≈ 10.3 µM) | 0% | 0% | 3.61 µg/mL (≈ 8.21 µM) | 0% | > 14.3 µg/mL |
| CCN(CC)CCN(C(=O)Cc1ccc2c(c1)OCO2)c1nc2c(C)cc(C)cc2s1 | 0.452 µg/mL (≈ 1.03 µM) | 7.4 µg/mL (≈ 16.8 µM) | 4.32 µg/mL (≈ 9.83 µM) | 0% | 0% | 4.58 µg/mL (≈ 10.4 µM) | 0% | 11.2 µg/mL (≈ 25.4 µM) |
| CCN(CC)CCN(C(=O)Cc1ccc2c(c1)OCO2)c1nc2c(C)c(C)ccc2s1 | 0.452 µg/mL (≈ 1.03 µM) | > 14.3 µg/mL | 8.03 µg/mL (≈ 18.3 µM) | 0% | 0% | 9.51 µg/mL (≈ 21.6 µM) | 0% | > 14.3 µg/mL |
